# In ChEMBL document CHEMBL1131069 (J Med Chem, 1998):
# pIC50: −log10 of the molar value.
# Legend:
# Rattus norvegicus [1] = test: Anticonvulsant activity was determined in rats at a dose of 30 mg/kg after 2 hour by MES test. (+ denotes activity in 0-25% of administered animals).; type: functional, organism-based; parameters: dose 30 mg/kg
# [2] = Neurotoxicity determined at 4 hours after the administration of compound by rotarod test (- denotes activity at 300 mg/kg); type: toxicity, organism-based; parameters: dose 300 mg/kg; settings: mouse, in vivo
# Outline: (§1)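 Male CF-1 mice dosed ip at 30, 100 or 300 mg/kg and tested 30 min or 4 h later on a 1-in. knurled rod turning at 6 rpm. A deficit was failure to stay on the rod for 1 min in each of three trials. Coding: ++ 100, + 300 mg/kg; - means none at 300 mg/kg.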
# Mus musculus [3] = test: Anticonvulsant activity determined at 4 hours after the administration of compound using MES test.(++= signify activity at 100 mg/kg); type: functional, organism-based; parameters: dose 100 mg/kg
# Outline: (§2)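 Male CF-1 albino mice (18-25 g) dosed intraperitoneally at 30, 100 or 300 mg/kg. Protection against maximal electroshock-induced seizures was scored 30 min or 4 h after dosing.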
# Mus musculus [4] = test: Anticonvulsant activity determined at 30 minutes after the administration of compound using MES test.(++= signify activity at 100 mg/kg); type: functional, organism-based; parameters: dose 100 mg/kg; outline: as §2
# [5] = Neurotoxicity determined at 30 minutes after the administration of compound by rotarod test.(+ = signify activity at 300 mg/kg); type: toxicity, organism-based; parameters: dose 300 mg/kg; settings: mouse, in vivo, 0.5 h; outline: as §1
# Rattus norvegicus [6] = test: Anticonvulsant ED50 activity by MES test in rats dosed orally; type: functional; settings: po
# Outline: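 Male Sprague-Dawley rats (100-150 g) dosed orally. ED50 is the dose protecting 50% of animals against maximal electroshock-induced seizures. […]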
# Rattus norvegicus [7] = test: Anticonvulsant activity was determined in rats at a dose of 30 mg/kg after 4 hour by MES test. (++ denotes activity in 25-50% of administered animals).; type: functional, organism-based; parameters: dose 30 mg/kg
# [8] = Apparent IC50 value by [3H]batrachotoxinin-A-20-alpha-benzoate-binding test performed in rat brain synaptosomes; type: subcellular
# Outline: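 Rat brain synaptosomes, about 400 µg protein per assay, incubated 2 h at 37 °C, pH 7.4, in choline chloride/HEPES/glucose/KCl medium with 10 nM [³H]batrachotoxinin-A-20α-benzoate and scorpion venom. Stopped with cold-free choline chloride/HEPES/CaCl₂/MgSO₄ washes, filtered on GF/B, bound radioactivity counted. Protein by Bradford. Apparent IC50 from quadruplicate measurements, mean ± SD.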
# [9] = Toxicity was determined in rats at a dose of 30 mg/kg after 4 hour. (- denotes no activity in administered animals).; type: organism-based; parameters: dose 30 mg/kg; settings: rat, in vivo
# Outline: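 Male Sprague-Dawley rats given a single oral dose of 30 mg/kg and assessed for toxicity 4 h after dosing, with at least four animals per time point. Score is the fraction of animals affected (+ 0-25%); - means no toxicity.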
# Rattus norvegicus [10] = test: Anticonvulsant activity was determined in rats at a dose of 30 mg/kg after 15 minutes by MES test. (++++ denotes activity in 75-100% of administered animals); type: functional, organism-based; parameters: dose 30 mg/kg
# Rattus norvegicus [11] = test: Anticonvulsant activity was determined in rats at a dose of 30 mg/kg after 4 hour by MES test. (++++ denotes activity in 75-100% of administered animals); type: functional, organism-based; parameters: dose 30 mg/kg
# [12] = Neurotoxicity determined at 30 minutes after the administration of compound by rotarod test.(- denotes activity at 300 mg/kg); type: toxicity, organism-based; parameters: dose 300 mg/kg; settings: mouse, in vivo, 0.5 h; outline: as §1
# [13] = Neurotoxicity determined at 4 hours after the administration of compound by rotarod test(- denotes activity at 300 mg/kg); type: toxicity, organism-based; parameters: dose 300 mg/kg; settings: mouse, in vivo; outline: as §1
# Rattus norvegicus [14] = test: Anticonvulsant activity was determined in rats at a dose of 30 mg/kg after 1 hour by MES test. (++ denotes activity in 25-50% of administered animals).; type: functional, organism-based; parameters: dose 30 mg/kg
# [15] = Neurotoxicity determined at 30 minutes after the administration of compound by rotarod test. (+ = signify activity at 300 mg/kg); type: toxicity, organism-based; parameters: dose 300 mg/kg; settings: mouse, in vivo, 0.5 h; outline: as §1
# Mus musculus [16] = test: Anticonvulsant activity determined at 4 hours after the administration of compound using MES test. (++= signify activity at 100 mg/kg); type: functional, organism-based; parameters: dose 100 mg/kg; outline: as §2
# Mus musculus [17] = test: Anticonvulsant activity determined at 30 minutes after the administration of compound using MES test. (+ = signify activity at 300 mg/kg); type: functional, organism-based; parameters: dose 300 mg/kg; outline: as §2
# [18] = Neurotoxicity determined at 4 hours after the administration of compound by rotarod test (+ = signify activity at 300 mg/kg); type: toxicity, organism-based; parameters: dose 300 mg/kg; settings: mouse, in vivo; outline: as §1
Structure (SMILES),Activity (Rattus norvegicus [1]),Activity [2],Activity (Mus musculus [3]),Activity (Mus musculus [4]),Activity [5],ED50 (Rattus norvegicus [6]) [µmol/kg],Activity (Rattus norvegicus [7]),pIC50 [8],Activity [9],Activity (Rattus norvegicus [10]),Activity (Rattus norvegicus [11]),Activity [12],Activity [13],Activity (Rattus norvegicus [14]),Activity [15],Activity (Mus musculus [16]),Activity (Mus musculus [17]),Activity [18]
Cc1cccc(C)c1N1C(=O)c2ccc(Cl)cc2C1=O,activity in 0-25% of administered animals,activity in 0-25% of administered animals,activity in 0-25% of administered animals,activity in 0-25% of administered animals,activity in 0-25% of administered animals,354,activity in 0-25% of administered animals,4.32,–,–,–,–,–,–,–,–,–,–
Cc1cccc(C)c1NC(=O)c1ccc(N)cc1 [AMELTOLIDE],–,–,Activity at 300 mg/kg,–,–,135,–,–,Activity at 300 mg/kg,++,++,Activity at 300 mg/kg,Activity at 300 mg/kg,–,–,–,–,–
Cc1cccc(C)c1N1C(=O)c2ccccc2C1=O,activity in 0-25% of administered animals,–,–,activity in 0-25% of administered animals,–,231,–,3.79,–,–,–,activity in 0-25% of administered animals,activity in 0-25% of administered animals,activity in 0-25% of administered animals,–,–,–,–
Cc1cccc(C)c1NC(=O)c1ccc([N+](=O)[O-])cc1,–,Activity at 300 mg/kg,–,–,–,52.3,–,6.60,Activity at 300 mg/kg,++,–,–,–,–,Activity at 300 mg/kg,Activity at 300 mg/kg,–,–
CC1(C)CC(NC(=O)c2ccc([N+](=O)[O-])cc2)CC(C)(C)N1,–,–,–,–,signifies activity at 300 mg/kg,> 650,–,4.59,signifies activity at 300 mg/kg,–,–,–,–,–,–,–,signifies activity at 300 mg/kg,signifies activity at 300 mg/kg
